A short description of the data set: Toxicity liver stage against HepG2, at 10uM. The arrangement: test concentration 10 uM, cell line HepG2-A16-CD81EGFP. To be noted: human, HepG2-A16-CD81EGFP cells; read-out: INHIBITION
The class given is cell-based. The gist of the method: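 Uninfected HepG2-A16-CD81EGFP cells, 3 × 10^3 per well, 1536-well, plated on prespotted compound at 10 μM final, parasite-free screening media added to match infected plates; puromycin 10 μM positive, DMSO 0.5% negative; run in parallel with 48 h PbLuc assay at 37 °C, 5% CO2; viability by CellTiter-Glo luminescence, normalized to controls.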
As to `COCCOc1ncccc1CNC(=O)N1CCOCC1`, the cytotoxicity at 10 µM was -43.8%. For `Cc1ccc(S(=O)(=O)n2ccn(C(=O)COc3ccccc3)c2=O)cc1`, the cytotoxicity at 10 µM amounted to 5.34%.

Regarding `COC(=O)c1cc(OC)c(OC)cc1N(C)S(C)(=O)=O`, the cytotoxicity at 10 µM came to 7.43%. In the case of `CN(C)C(=O)CN1C[C@H]2CCN(C(=O)c3ccccc3)CC[C@H]2S1(=O)=O` it was 9.1%; in that of `CC(=O)NCC(=O)NC1CCc2c(ccc(=O)n2CC2CC2)C1` (centres undefined), 7.89%; in that of `O=C(c1cocn1)N1CCC2(CC1)CC(OCC1CC1)CO2` (centres undefined), 10%. On to `O=C(NCc1ccccn1)[C@@H]1COC[C@H]2CNC[C@H]21`, for which the cytotoxicity at 10 µM worked out at 11.2%. Turning to `Cc1cccc(CNC(=O)c2cccnc2N)c1`, the cytotoxicity at 10 µM came out at 11%. In the case of `CCN(Cc1nonc1C)C(=O)Cn1nc(C(F)(F)F)cc1C`, the cytotoxicity at 10 µM is 0.7%.

Consider `CCCn1c(N2CCCC2)nc2c(C)nn(C)c2c1=O`, for which the cytotoxicity at 10 µM turned out to be 2.33%. On to `CNC(=O)c1nn(C)cc1NC(=O)C(C)n1ncc(Cl)c1C` (centres undefined), for which the cytotoxicity at 10 µM stood at 8.77%. In the case of `CN(CCc1ccncc1)Cc1c(C2CCCC2)[nH]c2ncccc12`, the cytotoxicity at 10 µM came out at 1.46%. In the case of `Cc1cc(N(C)C)nc(C2(C)CCCNC2)n1` (centres undefined) it was 1.03%; in that of `COCC(=O)N1CCC(c2cc(N(C)C)cc(C)n2)CC1`, 8.6%. For the molecule `COc1cc(CN2CCC3(CC(Nc4ccncn4)C3)C2)cc(OC)c1` (centres undefined), the cytotoxicity at 10 µM is -9.27%. For the molecule `Cc1cccc(C2CCCN(C(=O)c3ccncc3)C2)n1` (centres undefined), the cytotoxicity at 10 µM is 2.97%. The figure for `COCC(=O)N1CCCC1c1csc(Nc2cnccn2)n1` (centres undefined) is -8.11%; for `Cc1cnc(CC2COCCN(Cc3nccn3C)C2)cn1` (centres undefined) it is -2.25%. Turning to `O=C(C1CCCCC1)N1CCC(c2n[nH]c3nccnc23)CC1`, the cytotoxicity at 10 µM came out at 4.05%. On to `Cc1noc(C)c1C(=O)N1CCC2(CC(N(C)c3ccncn3)C2)C1` (centres undefined), for which the cytotoxicity at 10 µM was -5.94%. The figure for `Cc1ncncc1C(=O)N1CCCC(Cc2nccs2)C1` (centres undefined) is -9.13%; for `c1cncc(C2=NOC3(CCN(Cc4c[nH]c5ccccc45)CC3)C2)c1` it is 9.49%. On to `COc1ccccc1-c1cc(C(=O)N2CCCC2)c2cnn(C)c2n1`, for which the cytotoxicity at 10 µM was 9.4%. The figure for `CN(CC1CCOC1)c1ccc(Br)cn1` (centres undefined) is 8.35%; for `Cc1cnc(CN2CCCCC2c2nc(-c3ccccc3)no2)cn1` (centres undefined) it is -42%. Take `CC(C)C(C)NC(=O)Nc1cccn(C)c1=O` (centres undefined): the cytotoxicity at 10 µM is -7.48%. As to `Cc1nccn1-c1ccc(CNS(=O)(=O)N2CCCCC2C)cn1` (centres undefined), the cytotoxicity at 10 µM is -11%. On to `Cn1cc(CN2CCS(=O)(=O)C(C)(C)C2)cn1`, for which the cytotoxicity at 10 µM came to 0.512%.

On to `CC(C)(C)CN(CCO)C(=O)Nc1cccc(N2CCNC2=O)c1`, for which the cytotoxicity at 10 µM is -17.2%. Turning to `COC(=O)CN(C(=O)c1ccoc1)c1cccc(F)c1`, the cytotoxicity at 10 µM was 5.42%. The figure for `Cc1cc(C(=O)NC2CCN(c3ncccc3C#N)CC2)on1` is 0.0456%. For `CS(=O)(=O)NC(=O)c1cnc2c(cnn2C2CCCC2)c1`, the cytotoxicity at 10 µM was 8.18%.

In the case of `O=C(CN1CCN(c2ccccc2F)CC1)Nc1ccc(Cl)cn1`, the cytotoxicity at 10 µM amounted to 4.04%. As for `Cn1ccnc1COc1ccc(NC(=O)CCC2CCCO2)cc1` (centres undefined), the cytotoxicity at 10 µM came out at 4.34%.

Take `Cc1nc(CCNC(=O)C2CC(=O)N(C(C)C)C2)cs1` (centres undefined): the cytotoxicity at 10 µM was found to be 14.9%.

For `Cc1nc(C2CCCN2Cc2cc(Cl)c3c(c2)OCO3)no1` (centres undefined), the cytotoxicity at 10 µM is 7.51%. In the case of `CN(C)CCNC(=O)Nc1cccc(C[S+]([O-])Cc2ccccc2)c1` (centres undefined) it was 6.59%. `CCN(C(=O)CN(Cc1cccc(O)c1)C1CCC(O)CC1)C1CC1` (centres undefined): the cytotoxicity at 10 µM amounted to 1.31%. Take `Cc1occc1CN(C)C(=O)Nc1ccc(=O)n(C)c1`: the cytotoxicity at 10 µM was -53.5%. For `CCc1cc(CNCc2ccccc2N(C)C2CCN(C)CC2)on1`, the cytotoxicity at 10 µM is -11.7%.

As to `Cc1cc(NCc2cccc(C#N)c2)ccc1Br`, the cytotoxicity at 10 µM was found to be 7.99%. As to `CCC1CN(C(=O)c2cnc(-c3cnn(C)c3)s2)CCO1` (centres undefined), the cytotoxicity at 10 µM amounted to 8.79%. With `O=C(Cc1ccc(S(=O)(=O)C(F)F)cc1)N1CCC1`, the cytotoxicity at 10 µM is -17%. For `COc1ccccc1C(C)CC(=O)N1CC[C@H](O)C1` (some centres undefined), the cytotoxicity at 10 µM is -55.7%.

As to `CC(C)(CO)Nc1cc(-c2ccncc2)ncn1`, the cytotoxicity at 10 µM was -0.89%. In the case of `CNc1ccnc(NCCSc2nccn2C)n1` it was -42.6%; in that of `Clc1ccccc1C1(c2ccnc(C3CC3)n2)CCNCC1`, 7.89%. `Cc1nc(CCN(C)C(=O)CN2C(=O)OC[C@@H]2c2ccccc2)no1`: the cytotoxicity at 10 µM was -42.2%. As for `CC(=O)N1CCN(Cc2c(C)ccc3ccccc23)CC(O)C1` (centres undefined), the cytotoxicity at 10 µM amounted to 11.8%.

For `COCCN(Cc1cccnc1)c1nc(C)nc2oc(C)nc12`, the cytotoxicity at 10 µM is -44.1%. As to `Cc1nc2c(c(N3CCCC(CO)C3)n1)CCN(Cc1ccco1)CC2` (centres undefined), the cytotoxicity at 10 µM was -0.044%. Consider `CC(C)Cc1cc(CNC(=O)c2cccc3c2NCCC3)no1`, for which the cytotoxicity at 10 µM is -50.7%. On to `CC(C)c1cc(NCC2(CO)CCCC2)ncn1`, for which the cytotoxicity at 10 µM came to 11.9%. In the case of `COc1ccc(OCc2cc(C(=O)N3C[C@@H](C)O[C@@H](C)C3)n[nH]2)c(Cl)c1` it was -4.28%; in that of `CCn1c(CC2CCN(C(=O)c3ccnn3C)CC2)n[nH]c1=O`, -51.1%; in that of `O=C(CN1CCCCC1=O)N1CCC2(CC1)[C@H](O)C[C@@H]2O`, -1.74%. As to `COCCN1CCC(c2nc3c([nH]2)CCCNC3=O)CC1`, the cytotoxicity at 10 µM came to 0.583%. `CN(Cc1cccnc1)C[C@H]1CC[C@@H](Cc2ccc3c(cnn3C)c2)O1`: the cytotoxicity at 10 µM came to 5.15%. As to `CCc1nnc(N2C[C@@H](NC(C)=O)[C@H](c3ccc(C)o3)C2)s1`, the cytotoxicity at 10 µM was -54.5%.

As for `COCCn1ccnc1CN(Cc1ccccn1)CC(C)C`, the cytotoxicity at 10 µM is 4.96%. As to `Cc1cc(NC(=O)CCn2cncn2)no1`, the cytotoxicity at 10 µM amounted to 2.89%. Take `Cc1cccc(C)c1OC1CN(Cc2cnn(C)c2)C1`: the cytotoxicity at 10 µM was 7.97%. In the case of `CN1CCCN(C[C@H]2C[C@H](CO)CN(Cc3cccnc3N)C2)CC1`, the cytotoxicity at 10 µM was -10.7%.

For `Cc1ccc(CN2CCN(Cc3ccc(N(C)C)nc3)CC2=O)cc1C`, the cytotoxicity at 10 µM is -2.43%. With `Cc1cccnc1CN(C)CC1(O)CCCN(CC2CCCCC2)C1=O` (centres undefined), the cytotoxicity at 10 µM is -4.09%. The figure for `CC(C)c1cc(COCCC(=O)O)no1` is -6.5%. For the molecule `CN1CCN(c2cc(CCNC(=O)C3CCC3)nc(C3CC3)n2)CC1`, the cytotoxicity at 10 µM is 0.462%.

In the case of `CCC1CCCCN1Cc1ncc(C(C)(C)C)o1` (centres undefined), the cytotoxicity at 10 µM was -3.48%.

Take `Cc1nnc2n1CCN(C(=O)c1cc(C)n(-c3ccccc3)c1C)C2`: the cytotoxicity at 10 µM was -4.94%. Take `Cc1ccc(C(=O)N2CCCCC2CNC(N)=O)cc1F` (centres undefined): the cytotoxicity at 10 µM is -6.56%. Take `COCCCN(C)C1CCCN(Cc2noc(C3CC3)n2)C1` (centres undefined): the cytotoxicity at 10 µM was -15.4%. In the case of `CCN1CCN(C(=O)c2ccc(=O)n(C)c2)c2ccccc21`, the cytotoxicity at 10 µM is -1.64%. The figure for `Cc1cc(C)n(CC2CCCN2CCc2ccccn2)n1` (centres undefined) is -8.01%. For the molecule `CN(CC1COc2ccccc2O1)C(=O)CCn1cncn1` (centres undefined), the cytotoxicity at 10 µM was -7.36%.

In the case of `CCOc1ccccc1OC1CCN(C(=O)c2cnns2)CC1`, the cytotoxicity at 10 µM is -3.14%. In the case of `COc1ccc(COCC(O)CN2CCC(c3ccn[nH]3)CC2)cc1` (centres undefined) it was -0.975%. For the molecule `CCOc1ncccc1NC(=O)NCC(O)c1ccc(OC)cc1` (centres undefined), the cytotoxicity at 10 µM was -16.6%. On to `CN(Cc1ccc2c(c1)OCO2)C(=O)Cn1cccnc1=O`, for which the cytotoxicity at 10 µM is -3.96%. The figure for `NC(=O)C1CCN(C(=O)NCc2ccccc2-n2cccn2)CC1` is -11.1%; for `Cc1nnc2n1CCN(CCOc1cccc(C#N)c1)C2` it is -7.88%; for `Cc1cccc(C(=O)N2CCC(c3n[nH]c(C4CC4)n3)CC2)c1` it is -15.3%. In the case of `CCn1cnnc1CNC(=O)c1ccc(Cl)cc1I` it was -6.31%; in that of `CCOc1cc(/C=C/c2ncc(C(=O)O)s2)cc(Br)c1OC`, 7.59%. As for `CCOc1cccc(C(=O)N2CCN(c3nccc(OC)n3)CC2)c1`, the cytotoxicity at 10 µM turned out to be 5.41%. In the case of `Cc1nn(C)c(C)c1CC(=O)N1CCCC(n2ccnc2)C1` (centres undefined) it was -11.5%; in that of `COc1cccc(CCNC(=O)CN2CCN(C)CC2C)c1` (centres undefined), -16.7%; in that of `CCc1ccc(O)c(C(=O)NC2CCN(S(=O)(=O)CC)CC2)c1`, 7.37%. With `CCn1nc2c(cc1=O)CN(Cc1nc(-c3ccccn3)no1)CC2`, the cytotoxicity at 10 µM was -5.13%. Regarding `Cc1cc(C)n(CC(=O)N2CCC(NS(=O)(=O)c3ccccc3)CC2)n1`, the cytotoxicity at 10 µM was 4.59%.

`Cn1cnnc1C1CCN(C(=O)CCCOc2ccccc2F)CC1`: the cytotoxicity at 10 µM was -6.26%. Turning to `COCc1cccc(CNCc2c(C)nn(C)c2N(C)C)c1`, the cytotoxicity at 10 µM worked out at 1.08%. Turning to `Cc1ccc(C(=O)CN(C2=NCCCCC2)c2ccccc2)cc1`, the cytotoxicity at 10 µM worked out at 17.7%.

In the case of `O=S(=O)(C1CC1)N1C[C@H]2CCC[C@@]2(COCc2ccccn2)C1`, the cytotoxicity at 10 µM came out at 10.6%. The figure for `O=C(Cc1cccs1)N1C[C@@H]2COC[C@]2(COCc2cccnc2)C1` is -2.8%; for `O=C1N(c2cccnc2)CCC12CCCN(Cc1ccco1)C2` (centres undefined) it is -5.79%; for `Cc1ccc(C(=O)N2CCc3c(CN4CCCC4)nn(C)c3C2)cc1C` it is -4.86%. Turning to `Cc1cccc(COC2COC3(CCN(S(C)(=O)=O)CC3)C2)n1` (centres undefined), the cytotoxicity at 10 µM came out at 8.98%. For the molecule `Cn1nc(Cn2cccn2)c2c1CN(C1CCOCC1)C2`, the cytotoxicity at 10 µM is 10.1%. On to `O=C(N1CCOCC1)N1C2CCC(O)(CC2)C1CN1CCOCC1` (centres undefined), for which the cytotoxicity at 10 µM was -1.94%.

The record behind these values is ChEMBL document CHEMBL4513216, “Probing the Open Global Health Chemical Diversity Library for Multistage-Active Starting Points for Next-Generation Antimalarials” (ACS Infect Dis, 2020).
